Data as given in paper PMC4339026 (Biopolymers, 2014).
“Also recorded” adds a separate entry of the source.

Columns and labels:
Format in all cases: biochemical
meprin β [1] = target: T1, meprin β (Homo sapiens, UniProt Q16820); assay: Meprin β HTS FRET assay, dose response
T1 sequence (Q16820 62-614 limits assumed): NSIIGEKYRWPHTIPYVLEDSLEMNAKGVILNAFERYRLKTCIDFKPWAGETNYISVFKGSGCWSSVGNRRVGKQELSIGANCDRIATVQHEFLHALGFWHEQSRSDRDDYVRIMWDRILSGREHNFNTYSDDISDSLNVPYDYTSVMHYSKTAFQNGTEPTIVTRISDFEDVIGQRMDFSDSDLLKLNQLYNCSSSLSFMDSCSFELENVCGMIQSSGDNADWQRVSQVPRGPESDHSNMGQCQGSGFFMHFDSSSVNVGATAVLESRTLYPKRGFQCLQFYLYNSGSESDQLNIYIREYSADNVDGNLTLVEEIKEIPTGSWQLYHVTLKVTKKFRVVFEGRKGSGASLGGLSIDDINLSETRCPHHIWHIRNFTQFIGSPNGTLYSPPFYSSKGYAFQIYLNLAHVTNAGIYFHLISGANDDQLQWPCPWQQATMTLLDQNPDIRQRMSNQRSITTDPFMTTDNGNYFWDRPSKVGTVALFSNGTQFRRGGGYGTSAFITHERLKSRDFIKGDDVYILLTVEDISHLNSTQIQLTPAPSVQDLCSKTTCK
In short: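 Trypsin-activated meprin β (trypsin removed on immobilized ovomucoid) in 50 mM Hepes, 0.01% Brij-35, pH 7.5, added as 2x (0.15 nM) solution. Pin-transferred inhibitor was preincubated 30 min at RT. 2x (20 μM) (MCA)-EDEDED-(K-ε-DNP) was then added, run 1 h at RT, and read at ex 324/em 393 nm. A 3-fold dilution series was run in quadruplicate, and % inhibition was fitted with a 4-parameter equation. DMSO final was 0.1% or 1.0%.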

MMP-2 = target: T2, MMP-2 (Homo sapiens, UniProt P08253); assay: Selectivity testing against zinc metalloproteases: MMP-2; conditions: read-out: IC50 MMP-2; n = 3 Mean ± SD
T2 sequence (P08253 110-660): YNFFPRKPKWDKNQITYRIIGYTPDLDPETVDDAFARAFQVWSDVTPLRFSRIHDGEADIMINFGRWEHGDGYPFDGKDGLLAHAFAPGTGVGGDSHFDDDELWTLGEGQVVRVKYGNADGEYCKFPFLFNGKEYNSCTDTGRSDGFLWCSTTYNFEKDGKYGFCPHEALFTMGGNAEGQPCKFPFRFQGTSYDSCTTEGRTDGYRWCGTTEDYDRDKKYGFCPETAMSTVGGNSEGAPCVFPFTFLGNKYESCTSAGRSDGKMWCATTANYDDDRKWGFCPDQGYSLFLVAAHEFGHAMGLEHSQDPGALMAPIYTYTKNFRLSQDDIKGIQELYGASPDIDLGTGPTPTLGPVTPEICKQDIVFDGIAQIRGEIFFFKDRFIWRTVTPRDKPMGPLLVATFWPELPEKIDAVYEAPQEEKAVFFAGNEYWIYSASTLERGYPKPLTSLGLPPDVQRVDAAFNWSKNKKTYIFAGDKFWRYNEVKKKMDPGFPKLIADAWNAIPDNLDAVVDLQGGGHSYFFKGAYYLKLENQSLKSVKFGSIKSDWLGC

MMP-13 = MMP-13 (Homo sapiens, UniProt P45452); assay: Selectivity testing against zinc metalloproteases: MMP-13; conditions: read-out: IC50 MMP-13; n = 3 Mean ± SD
ADAM10 = target: T3, ADAM10 (Homo sapiens, UniProt O14672); assay: Selectivity testing against zinc metalloproteases: ADAM10; conditions: read-out: IC50 ADAM10; n = 3 Mean ± SD
T3 sequence (O14672 214-748): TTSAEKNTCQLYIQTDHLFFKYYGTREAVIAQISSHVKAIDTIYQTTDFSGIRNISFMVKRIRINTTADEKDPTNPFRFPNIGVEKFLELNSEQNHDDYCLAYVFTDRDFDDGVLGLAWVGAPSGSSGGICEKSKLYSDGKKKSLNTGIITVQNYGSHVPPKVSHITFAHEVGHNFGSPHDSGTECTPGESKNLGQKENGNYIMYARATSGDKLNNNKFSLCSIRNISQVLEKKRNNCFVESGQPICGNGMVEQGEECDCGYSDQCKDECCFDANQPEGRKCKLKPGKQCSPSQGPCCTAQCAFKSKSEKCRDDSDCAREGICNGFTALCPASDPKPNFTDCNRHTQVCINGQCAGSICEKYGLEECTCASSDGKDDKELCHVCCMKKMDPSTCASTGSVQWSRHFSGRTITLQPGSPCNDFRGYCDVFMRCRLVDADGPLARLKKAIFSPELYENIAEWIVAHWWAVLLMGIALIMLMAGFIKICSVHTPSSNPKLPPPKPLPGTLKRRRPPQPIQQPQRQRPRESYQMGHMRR

meprin β [2] = target: T1, meprin β; assay: Meprin β inhibition kinetics / enzyme kinetics
In short: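 Trypsin-activated meprin β at 1 nM was run with (MCA)-EDEDED-(K-ε-DNP) 0.5–25 μM plus varying inhibitor concentrations in 50 mM Hepes, 0.01% Brij-35, pH 7.5, at 25 °C. Fluorescence was read at ex 324/em 393 nm. Rates came from the linear portion of the progress curves. Ki and Ki′ came from nonlinear regression with a mixed-inhibition model. Mechanism came from the alpha parameter and was checked with Lineweaver-Burk plots.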

MMP-9 = MMP-9 (Homo sapiens, UniProt P14780); assay: Selectivity testing against zinc metalloproteases: MMP-9; conditions: read-out: IC50 MMP-9; n = 3 Mean ± SD
meprin β [3] = target: T1, meprin β; assay: Meprin β LOPAC pilot screen; conditions: 18 μM

Chain of MMP-9 (P14780 94-707, species assumed): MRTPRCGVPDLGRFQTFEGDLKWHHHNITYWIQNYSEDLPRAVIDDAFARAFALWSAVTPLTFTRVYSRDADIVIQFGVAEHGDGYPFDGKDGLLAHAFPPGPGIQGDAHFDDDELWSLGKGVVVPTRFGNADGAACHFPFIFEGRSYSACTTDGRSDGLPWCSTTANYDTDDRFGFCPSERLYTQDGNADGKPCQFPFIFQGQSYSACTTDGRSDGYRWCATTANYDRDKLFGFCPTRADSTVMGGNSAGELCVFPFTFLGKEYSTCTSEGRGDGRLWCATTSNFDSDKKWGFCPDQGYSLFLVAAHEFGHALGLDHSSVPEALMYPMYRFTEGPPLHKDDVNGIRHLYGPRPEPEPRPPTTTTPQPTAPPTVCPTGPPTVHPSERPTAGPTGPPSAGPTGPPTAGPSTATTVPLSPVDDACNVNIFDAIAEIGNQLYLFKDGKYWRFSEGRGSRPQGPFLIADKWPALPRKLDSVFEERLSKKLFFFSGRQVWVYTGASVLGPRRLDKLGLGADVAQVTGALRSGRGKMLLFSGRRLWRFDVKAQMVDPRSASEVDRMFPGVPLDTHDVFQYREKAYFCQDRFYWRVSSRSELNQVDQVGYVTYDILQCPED

## O=C(Nc1cc(C(=O)Nc2ccc(S(=O)(=O)O)cc2S(=O)(=O)O)cc(C(=O)Nc2ccc(S(=O)(=O)O)cc2S(=O)(=O)O)c1)Nc1cc(C(=O)Nc2ccc(S(=O)(=O)O)cc2S(=O)(=O)O)cc(C(=O)Nc2ccc(S(=O)(=O)O)cc2S(=O)(=O)O)c1 [NF449, 4,4′,4″,4‴-[Carbonyl-bis[imino-5,1,3-benzenetriylbis-(carbonyl-imino)]]tetrakis(benzene-1,3-disulfonic acid)]
Meprin β [1]; dose response experiment, data not shown
  meprin β dose response behaviour: did not exhibit the same effect
Meprin β [1]; ratio of IC50 values
  potency differential meprin β versus meprin α: > 1000 fold
  selectivity ratio meprin β versus MMP-8: approximately 12 fold
Meprin β [1]; read-out: IC50 Meprin β, selectivity testing, n = 3 Mean ± SD
  IC50: 0.07 ± 0.005 µM
MMP-2
  IC50: 6 ± 0.5 µM
MMP-13
  IC50: 40 ± 3 µM
ADAM10
  IC50: 1.2 ± 0.1 µM
Meprin β [2]; meprin β Ki versus HTS IC50
  Ki lower than IC50, fold: 3 fold
Meprin β [2]; mixed-model inhibition, non-linear regression
  α = Ki/Ki′: 3.6 ± 4.3
Meprin β [2]; non-linear regression and Lineweaver-Burke plots
  mechanism of inhibition of meprin β: mixed competitive/non-competitive inhibition modality; also recorded: competitive mechanism with elements of non-competitive inhibition
Meprin β [2]; read-out: Ki meprin β, substrate (MCA)-EDEDED-(K-ε-DNP), mixed inhibition model
  Ki: 0.022 ± 0.0096 µM
MMP-9
  IC50: 8.6 ± 0.7 µM
Meprin β [3]
  % inhibition meprin β in pilot screen: negative inhibition values
Meprin β [3]; hit cutoff 25% inhibition
  meprin β LOPAC pilot screen outcome: selective hits
